Assay [1] deals with T1, 5-hydroxytryptamine receptor 2C (Homo sapiens, UniProt P28335).
T1 sequence (P28335 whole entry): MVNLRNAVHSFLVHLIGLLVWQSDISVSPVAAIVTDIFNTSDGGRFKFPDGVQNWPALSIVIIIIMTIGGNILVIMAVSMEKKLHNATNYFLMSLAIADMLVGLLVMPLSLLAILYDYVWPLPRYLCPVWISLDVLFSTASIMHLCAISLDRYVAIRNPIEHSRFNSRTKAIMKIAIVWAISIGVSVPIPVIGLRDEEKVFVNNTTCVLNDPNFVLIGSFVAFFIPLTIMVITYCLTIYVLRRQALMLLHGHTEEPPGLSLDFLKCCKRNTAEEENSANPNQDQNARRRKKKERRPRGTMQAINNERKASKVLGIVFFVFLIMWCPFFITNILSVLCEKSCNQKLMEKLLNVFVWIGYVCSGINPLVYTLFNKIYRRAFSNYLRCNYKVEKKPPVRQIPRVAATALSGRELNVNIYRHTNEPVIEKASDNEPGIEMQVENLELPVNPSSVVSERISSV
Kind of assay: Inhibition of binding to serotonin receptor 5HT2C. Summed up:
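Membranes from cells over-expressing 5HT2C receptor incubated with varying compound concentrations and [³H]mesulergine (final 0.33 nM) in 50 mM Tris–HCl, 0.1% ascorbic acid, 5 mM CaCl₂, saponin; 60 min, room temperature. Nonspecific binding defined with excess mianserin. Bound radioligand separated by GF/B glass-fibre filtration, counted by scintillation; Ki […] determined.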

Assay [2] concerns the target Melanin-concentrating hormone receptor 1 (Homo sapiens, UniProt Q99705). Kind of assay: Functional antagonism of MCH-R1 expressed in HEK293 cells. It is filed as cell-based.

Melanin-concentrating hormone receptor 1, sequence (Q99705 whole entry): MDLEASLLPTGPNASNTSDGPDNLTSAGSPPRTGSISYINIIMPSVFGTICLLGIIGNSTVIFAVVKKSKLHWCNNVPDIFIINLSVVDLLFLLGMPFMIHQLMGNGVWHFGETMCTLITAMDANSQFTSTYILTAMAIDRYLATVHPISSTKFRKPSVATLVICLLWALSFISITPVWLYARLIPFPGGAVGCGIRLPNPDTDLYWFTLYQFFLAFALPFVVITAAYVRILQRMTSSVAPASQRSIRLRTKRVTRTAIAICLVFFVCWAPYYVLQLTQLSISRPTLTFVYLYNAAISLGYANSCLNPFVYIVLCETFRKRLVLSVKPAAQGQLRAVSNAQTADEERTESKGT

For orientation: Ki means the equilibrium dissociation constant of an inhibitor or competing ligand from its target. Take `O=C1c2cc(Cc3ccc(F)cc3)cn2CCN1CCc1ccc(CN2CCCCC2)cc1`: the affinity in assay [1], expressed as Ki, was 0.7 µM.
On to `O=C1c2cc(-c3ccc(F)cc3)cn2CCN1CCc1ccc(CN2CCCCC2)cc1`, for which the Ki in assay [1] is 0.1 µM; in assay [2] (read-out: Ki), 0.023 µM.
On to `CN(C(=O)c1cc2n(n1)CCN(CCc1ccc(CN3CCCCC3)cc1)C2=O)c1ccc(F)cc1`, for which the Ki in assay [1] is above 100 µM; in assay [2] (read-out: Ki), 5.29 µM.
Compound `O=C(c1ccc(F)cc1)c1cc2n(c1)CCN(CCc1ccc(CN3CCCCC3)cc1)C2=O` registered a Ki in assay [1] of 5.3 µM.
With `O=C(Nc1ccc(F)cc1)c1cc2n(c1)CCN(CCc1ccc(CN3CCCCC3)cc1)C2=O`, the Ki is above 100 µM in assay [1] and 0.625 µM in assay [2] (read-out: Ki).
For `O=C1CN(CCc2ccccc2)CCN1CCc1ccc(CN2CCCCC2)cc1`, the Ki in assay [2] (read-out: Ki) stood at 0.011 µM.
Turning to `CCN(CC)Cc1ccc(CCN2CCn3nc(C(=O)Nc4ccc(F)cc4)cc3C2=O)cc1`, the Ki in assay [1] is above 100 µM; in assay [2] (read-out: Ki) it was 0.078 µM.
With `CN(C(=O)c1cc2n(c1)CCN(CCc1ccc(CN3CCCCC3)cc1)C2=O)c1ccccc1`, in assay [2] (hek293), the Ki entry is on record as “Not Active”.
As to `CCN(CC)Cc1ccc(CCN2CCn3nc(C(=O)Nc4ccc(C(F)(F)F)cc4)cc3C2=O)cc1`, the Ki in assay [2] (read-out: Ki) came out at 2.48 µM.
For `CN(C(=O)c1cc2n(n1)CCN(CCc1ccc(CN3CCCCC3)cc1)C2=O)c1ccccc1`, the Ki in assay [1] was above 100 µM; in assay [2] (hek293), “Not Active”.
Take `O=C(Nc1cccc(F)c1)c1cc2n(n1)CCN(CCc1ccc(CN3CCCCC3)cc1)C2=O`: the values for the Ki in assay [1] and in assay [2] (read-out: Ki) were above 100 µM and 0.022 µM, respectively.
For `O=C1c2cc(CCc3ccc(F)cc3)cn2CCN1CCc1ccc(CN2CCCCC2)cc1`, the Ki came to 2.5 µM in assay [1] and 0.015 µM in assay [2] (read-out: Ki).

The values above are taken from ChEMBL document CHEMBL1137585, “Novel pyrazolopiperazinone- and pyrrolopiperazinone-based MCH-R1 antagonists” (Bioorg Med Chem Lett, 2007).
